Measurements reported in ChEMBL document CHEMBL1671867, “Novel polymyxin derivatives carrying only three positive charges are effective antibacterial agents” (Antimicrob Agents Chemother, 2008).

Tests used:
Format in all cases: functional
[1] = tested on: Acinetobacter baumannii; test: (§1) Antibacterial activity against Acinetobacter baumannii F264 by Etest method in presence of […] NAB739
[2] = tested on: Pseudomonas aeruginosa; test: Antibacterial activity against Pseudomonas aeruginosa ATCC 27853by Etest method in presence of 1 ug/ml NAB739
Summary of the method: (§2)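 MICs of the antibiotic taken from E-strips on Mueller-Hinton agar, run both with and without peptide. […] Inoculum was prepared per the strip manufacturer, matching CLSI M2-A9.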

[3] = tested on: Pseudomonas aeruginosa; test: Antibacterial activity against Pseudomonas aeruginosa ATCC 27853by Etest method in presence of 0.5 ug/ml NAB739; summary of the method: as §2
[4] = tested on: Acinetobacter baumannii; test: Antibacterial activity against Acinetobacter baumannii ATCC 19606 by Etest method in presence of 1 ug/ml NAB739
[5] = tested on: Acinetobacter baumannii; test: Antibacterial activity against Acinetobacter baumannii F264 by Etest method in presence of 1 ug/ml NAB739
[6] = tested on: Acinetobacter baumannii; test: Antibacterial activity against Acinetobacter baumannii F264 by Etest method in presence of 0.5 ug/ml NAB739
[7] = tested on: Pseudomonas aeruginosa; test: (§3) Antibacterial activity against Pseudomonas aeruginosa ATCC 27853by Etest method in presence of […] NAB739
[8] = tested on: Pseudomonas aeruginosa; test: Antibacterial activity against Pseudomonas aeruginosa ATCC 27853by Etest method in presence of 2 ug/ml NAB739
[9] = tested on: Acinetobacter baumannii; test: Antibacterial activity against Acinetobacter baumannii F264 by Etest method in presence of NAB739
[10] = tested on: Acinetobacter baumannii; test: Antibacterial activity against Acinetobacter baumannii F264 by Etest method
Summary of the method: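 E-strip MIC on Mueller-Hinton agar without added peptide; inoculum per manufacturer, matching CLSI M2-A9.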

[11] = tested on: Pseudomonas aeruginosa; test: Antibacterial activity against Pseudomonas aeruginosa ATCC 27853by Etest method; summary of the method: as §2
[12] = tested on: Pseudomonas aeruginosa; test: as §3; remark: listed apart in the source
[13] = tested on: Acinetobacter baumannii; test: (§4) Antibacterial activity against Acinetobacter baumannii ATCC 19606 by Etest method in presence of […] NAB739
[14] = tested on: Acinetobacter baumannii; test: as §1; remark: listed apart in the source
[15] = tested on: Acinetobacter baumannii; test: Antibacterial activity against Acinetobacter baumannii ATCC 19606 by Etest method in presence of 0.5 ug/ml NAB739
[16] = tested on: Acinetobacter baumannii; test: as §4; remark: listed apart in the source
[17] = tested on: Acinetobacter baumannii; test: Antibacterial activity against Acinetobacter baumannii ATCC 19606 by Etest method
[18] = tested on: Acinetobacter baumannii; test: Antibacterial activity against Acinetobacter baumannii ATCC 19606 by Etest method in presence of NAB739
[19] = tested on: Serratia marcescens; test: Antibacterial activity against Serratia marcescens ATCC 8100 by CLSI M7-A7 agar dilution method
Summary of the method: (§5)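 Agar dilution on Mueller-Hinton agar with test substance at 0.25 to 32 μg/ml in twofold steps. Spots of about 10^4 CFU applied with a multipoint inoculator.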

[20] = tested on: Klebsiella oxytoca; test: Antibacterial activity against Klebsiella oxytoca CCUG51683 by CLSI M7-A7 agar dilution method; summary of the method: as §5
[21] = tested on: Pseudomonas aeruginosa; test: Antibacterial activity against Pseudomonas aeruginosa ATCC 27853 by CLSI M7-A7 agar dilution method; summary of the method: as §5
[22] = tested on: Escherichia coli; test: Antibacterial activity against Escherichia coli by CLSI M7-A7 agar dilution method; summary of the method: as §5
[23] = tested on: Escherichia coli; test: Antibacterial activity against Escherichia coli IH3080 by CLSI M7-A7 agar dilution method
[24] = tested on: Acinetobacter baumannii; test: Antibacterial activity against Acinetobacter baumannii by CLSI M7-A7 agar dilution method
[25] = tested on: Escherichia coli; test: Antibacterial activity against Escherichia coli IH3080 assessed as growth inhibition at 10 ug after 18 hrs by […]
[26] = tested on: Acinetobacter baumannii; test: Antibacterial activity against Acinetobacter baumannii ATCC 19606 by CLSI M7-A7 agar dilution method
[27] = tested on: Enterobacter cloacae; test: Antibacterial activity against Enterobacter cloacae ATCC 23355 by CLSI M7-A7 agar dilution method
[28] = tested on: Enterobacter cloacae; test: Antibacterial activity against Enterobacter cloacae by CLSI M7-A7 agar dilution method
[29] = tested on: Escherichia coli; test: Antibacterial activity against Escherichia coli IH3080 assessed as growth inhibition at 10 ug after 18 hrs by […] in presence of 1 ug/ml rifampin
[30] = tested on: Staphylococcus aureus; test: Antibacterial activity against Staphylococcus aureus ATCC 25923 by CLSI M7-A7 agar dilution method; summary of the method: as §5
[31] = tested on: Escherichia coli; test: Antibacterial activity against Escherichia coli SC 9253 by CLSI M7-A7 agar dilution method; summary of the method: as §5
[32] = tested on: Escherichia coli; test: Antibacterial activity against Escherichia coli SC 9252 by CLSI M7-A7 agar dilution method
[33] = tested on: Klebsiella pneumoniae; test: Antibacterial activity against Klebsiella pneumoniae by CLSI M7-A7 agar dilution method; summary of the method: as §5
[34] = tested on: Escherichia coli; test: Antibacterial activity against Escherichia coli ATCC […] by CLSI M7-A7 agar dilution method
[35] = tested on: Klebsiella oxytoca; test: Antibacterial activity against Klebsiella oxytoca ATCC 13182 by CLSI M7-A7 agar dilution method; summary of the method: as §5
[36] = tested on: Enterobacter cloacae; test: Antibacterial activity against Enterobacter cloacae CCUG52947 by CLSI M7-A7 agar dilution method
[37] = tested on: Citrobacter freundii; test: Antibacterial activity against Citrobacter freundii ATCC 8090 by CLSI M7-A7 agar dilution method
[38] = tested on: Candida albicans; test: Antibacterial activity against Candida albicans ATCC 28366 by CLSI M7-A7 agar dilution method
[39] = tested on: Klebsiella pneumoniae; test: Antibacterial activity against Klebsiella pneumoniae CCUG45421 by CLSI M7-A7 agar dilution method; summary of the method: as §5

## CN[C@H](CC(C)C)C(=O)N[C@H]1C(=O)N[C@@H](CC(N)=O)C(=O)N[C@H]2C(=O)N[C@H]3C(=O)N[C@H](C(=O)N[C@H](C(=O)O)c4cc(O)cc(O)c4-c4cc3ccc4O)[C@H](O)c3ccc(c(Cl)c3)Oc3cc2cc(c3O[C@@H]2O[C@H](CO)[C@@H](O)[C@H](O)[C@H]2O[C@H]2C[C@](C)(N)[C@H](O)[C@H](C)O2)Oc2ccc(cc2Cl)[C@H]1O [VANCOMYCIN]
[1]
  MIC: 256 µg/mL
[2]
  MIC: > 256 µg/mL
[3]
  MIC: > 256 µg/mL
[4]
  MIC: 1 µg/mL
[5]
  MIC: 1 µg/mL
[6]
  MIC: 3 µg/mL
[7]
  MIC: > 256 µg/mL
[8]
  MIC: > 256 µg/mL
[9]
  fractional inhibitory concentration index (FICI): <=0.188
[10]
  MIC: > 256 µg/mL
[11]
  MIC: > 256 µg/mL
[12]
  MIC: > 256 µg/mL
[13]
  MIC: 64 µg/mL
[14]
  MIC: 16 µg/mL
[15]
  MIC: 3 µg/mL
[16]
  MIC: 8 µg/mL
[17]
  MIC: > 256 µg/mL
[18]
  fractional inhibitory concentration index (FICI): <=0.156

## POLYMYXIN B
[19]
  MIC: > 32 µg/mL
[20]
  MIC: 0.5 µg/mL
[21]
  MIC: 1 µg/mL
[22]
  MIC: 0.25 µg/mL
[23]
  MIC: 0.5 µg/mL
[24]
  MIC: 0.5 µg/mL
[25]
  inhibition zone (IZ): 120 mm2
[26]
  MIC: 1 µg/mL
[27]
  MIC: 0.5 µg/mL
[28]
  MIC: 0.5 µg/mL
[29]
  inhibition zone (IZ): 125 mm2
[30]
  MIC: > 32 µg/mL
[31]
  MIC: > 32 µg/mL
[32]
  MIC: > 32 µg/mL
[33]
  MIC: 0.5 µg/mL
[34]
  MIC: 1 µg/mL
[35]
  MIC: 0.5 µg/mL
[36]
  MIC: 1 µg/mL
[37]
  MIC: 1 µg/mL
[38]
  MIC: > 32 µg/mL
[39]
  MIC: 1 µg/mL
